From ChEMBL document CHEMBL1151890, “Synthesis and SAR of amino acid-derived heterocyclic progesterone receptor full and partial agonists” (Bioorg Med Chem Lett, 2009)

Tests used:
Assay type in all cases: ADME, organism-based
[1] = Cmax in rat at 2 mg/kg, po; set-up: dose 2 mg/kg, route oral; settings: in vivo
In short: (§1)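 Rats were dosed both intravenously and orally, at 1.1 or 1.2 mg/kg iv and 2.0 or 2.3 mg/kg po. Plasma parameters were derived from these dosings. Values are means of three experiments with standard deviation.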

[2] = AUC (0 to t) in rat at 2 mg/kg, po; set-up: dose 2 mg/kg, route oral; settings: plasma; in short: as §1
[3] = Oral bioavailability in rat at 2 mg/kg; settings: in vivo; in short: as §1
[4] = Half life in rat at 2 mg/kg, po; set-up: dose 2 mg/kg, route oral; settings: in vivo; in short: as §1

Question: Which results are given for CC(C)CC(c1nnnn1C)N(CC(C)C)c1ccc(C#N)c(Cl)c1 (centres undefined)?
Answer: Cmax [1]: 146 ng/mL; AUC(0-t) [2]: 572 ng·h/mL; bioavailability [3]: 100%; half-life [4]: 8.9 h
